# Laboratory results from ChEMBL document CHEMBL1156797, “Synthesis and antiplasmodial activity of new indolone N-oxide derivatives” (J Med Chem, 2010).
# Experiments:
# [1] = Cytotoxicity against human MCF7 cells after 48 hrs by MTT assay; format: cell-based
# Plasmodium berghei [2] = assay: Antimalarial activity against Plasmodium berghei NK65 infected Swiss mice (Mus musculus) assessed as reduction in parasitemia treated intraperitoneally for 3 days measured on day 4; settings: NK65, ip
# Plasmodium berghei [3] = assay: Antimalarial activity against Plasmodium berghei NK65 infected Swiss mice (Mus musculus) assessed as reduction in parasitemia at 10 mg/kg, intraperitoneally after 3 days measured on day 4; set-up: scale not given: the % may be the effect or the level left; settings: route intraperitoneal
# [4] = Cytotoxicity against human KB cells after 72 hrs by alamar blue assay; format: cell-based
# In short: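 KB cells were seeded at 4×10^4 cells/mL in RPMI 1640 with 10% heat-inactivated FCS and left 24 h at 37 °C, 5% CO2. A dilution series was added in triplicate for 72 h, then AlamarBlue for 2–4 h. Fluorescence was read at ex 530/em 585 nm, with podophyllotoxin as positive control and values from curve fitting.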
# [5] = Selectivity index, ratio of CC50 for human MCF7 cells to IC50 for chloroquine-resistant Plasmodium falciparum FcB1; format: functional
# In short: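 XTT 0.5 mg/mL added for 180 min, formazan read at 450 nm, value taken from dose–response curves, two experiments in triplicate. This CC50 is divided by the FcB1 IC50 to give the index.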
# Plasmodium falciparum [6] = assay: Antimalarial activity against chloroquine-resistant Plasmodium falciparum FcB1 assessed as [3H]hypoxanthine incorporation after 48 hrs by beta-counter; format: functional, organism-based; settings: FcB1/Columbia
# In short: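 Primary assay (Toulouse) on FcB1 cultured in RPMI with 25 mM HEPES and 10% human serum, O RBCs. Serial dilutions in triplicate, 2% parasitaemia, 2% haematocrit, 48 h at 37 °C, 5% CO2. [3H]-hypoxanthine added at 24 h, freeze-thaw harvest, β-counting. IC50 by linear regression on the linear segment of the semilog inhibition curve. Three independent repeats.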
# [7] = Inhibition of beta-hematin formation assessed as biocrystallization by UV-visible assay; format: functional
# Plasmodium berghei [8] = assay: Antimalarial activity against Plasmodium berghei ANKA infected Swiss mice (Mus musculus) assessed as reduction in parasitemia at 30 mg/kg, perorally after 3 days measured on day 4; format: functional; set-up: scale not given: the % may be the effect or the level left; settings: route oral
# In short: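 Male Swiss outbred CD-1 mice (20 g) were infected iv with 2×10^6 P. berghei ANKA-infected red cells and put in groups of five per dose. Dosing was by oral gavage in suspending vehicle (0.5% Na carboxymethylcellulose, 0.5% benzyl alcohol, 0.4% Tween 80, 0.9% NaCl), starting 3 h postinfection, then once daily on days 1–3. Day-4 Giemsa films; % inhibition against untreated mean parasitaemia.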
# [9] = Selectivity index, ratio of CC50 for human KB cells to IC50 for drug-sensitive Plasmodium falciparum 3D7; format: functional
# In short: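 The 3D7 value came from [3H]hypoxanthine incorporation: synchronized culture at 0.5% parasitaemia, 2.5% hematocrit, Albumax-supplemented medium, 2-fold dilutions from 100 to 0.05 μM in triplicate, label added at 24 h and harvested at 48 h.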
# Plasmodium falciparum [10] = assay: Resistance index, ratio of IC50 for chloroquine-resistant Plasmodium falciparum FcB1 to IC50 for drug-sensitive Plasmodium falciparum 3D7; format: functional
# Plasmodium berghei [11] = assay: Antimalarial activity against Plasmodium berghei ANKA infected Swiss mice (Mus musculus) assessed as reduction in parasitemia at 30 mg/kg, intraperitoneally after 3 days measured on day 4; format: functional; set-up: scale not given: the % may be the effect or the level left; settings: route intraperitoneal
# In short: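 P. berghei ANKA in male Swiss outbred CD-1 mice (20 g), kept specific pathogen-free. Infection was iv with 2×10^6 infected red cells on day 0, then mice were randomized into groups of five per dose. Compound was given ip in 0.05% Tween 80. Parasitaemia was read from Giemsa-stained blood films on day 4 and expressed as % inhibition from group arithmetic mean parasitaemia versus the untreated group.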
# Plasmodium falciparum [12] = assay: Antimalarial activity against drug-sensitive Plasmodium falciparum 3D7 assessed as [3H]hypoxanthine incorporation by scintillation counting; format: functional, organism-based
# [13] = Metabolic stability in CD1 mouse liver microsomes assessed as half life; format: ADME, Microsome
# Plasmodium falciparum [14] = assay: Resistance index, ratio of IC50 for chloroquine-resistant Plasmodium falciparum K1 to IC50 for drug-sensitive Plasmodium falciparum 3D7; format: functional
# Plasmodium falciparum [15] = assay: Antimalarial activity against Plasmodium falciparum K1 assessed as [3H]hypoxanthine incorporation by scintillation counting; format: functional, organism-based
# Plasmodium berghei [16] = assay: Antimalarial activity against Plasmodium berghei NK65 infected Swiss mice (Mus musculus) assessed as reduction in parasitemia at 48 mg/kg, intraperitoneally after 3 days measured on day 4; set-up: scale not given: the % may be the effect or the level left; settings: route intraperitoneal
# Mus musculus = assay: Toxicity in Swiss mouse at 140 mg/kg, ip; format: organism-based; set-up: dose 140 mg/kg, route intraperitoneal; settings: in vivo
SMILES,CC50 at 48 h [1],ED50 (Plasmodium berghei [2]),Activity (Plasmodium berghei [3]),CC50 at 72 h [4],Ratio CC50/IC50 [5],IC50 (Plasmodium falciparum [6]),IC50 [7],Activity (Plasmodium berghei [8]),Ratio CC50/IC50 [9],Ratio IC50 (Plasmodium falciparum [10]),Activity (Plasmodium berghei [11]),IC50 (Plasmodium falciparum [12]),half-life [13],Ratio IC50 (Plasmodium falciparum [14]),IC50 (Plasmodium falciparum [15]),Activity (Plasmodium berghei [16]),Activity (Mus musculus)
CCN(CC)CCCC(C)Nc1ccnc2cc(Cl)ccc12 (stereo unspecified) [CHLOROQUINE],19400 nM,3 mg/kg,100%,44000 nM,–,–,–,–,–,–,–,–,–,–,–,–,–
CCOc1ccc(C2=[N+]([O-])c3cc4c(cc3C2=O)OCO4)cc1,51900 nM,–,–,–,332,156 nM,Not Active,–,–,–,–,–,–,–,–,–,–
O=C1C(c2ccccc2)=[N+]([O-])c2ccccc21,19500 nM,–,–,–,22,889 nM,Not Active,–,–,–,–,–,–,–,–,–,–
COc1ccc2c(c1)C(=O)C(c1ccc(N(C)C)cc1)=[N+]2[O-],43900 nM,–,–,338000 nM,> 14600,< 3 nM,–,20.9%,198823,2.9,15.3%,1.7 nM,6 min,–,–,–,–
COc1ccc2c(c1)C(=O)C(c1ccc(C)c(C)c1)=[N+]2[O-],26000 nM,–,–,148000 nM,702.7,37 nM,–,–,980,0.3,–,142 nM,–,1.2,178 nM,–,–
COc1ccc(C2=[N+]([O-])c3ccccc3C2=O)cc1,> 39500 nM,–,–,457000 nM,>202,195 nM,–,32.4%,4525,1.9,40.5%,101 nM,16 min,1.2,124 nM,–,–
COc1ccc(C2=[N+]([O-])c3ccc(OC)cc3C2=O)cc1,> 35300 nM,–,–,874000 nM,>882,40 nM,–,–,10658,0.5,–,82 nM,–,0.2,16 nM,–,–
COc1ccc2c(c1)C(=O)C(c1ccc(C(F)(F)F)cc1)=[N+]2[O-],11700 nM,–,–,110000 nM,273,43 nM,–,–,>220,86,–,< 0.5 nM,–,3.8,1.9 nM,–,–
O=C1C(c2ccc(Cl)cc2)=[N+]([O-])c2cc3c(cc21)OCO3,15900 nM,16 mg/kg,–,27000 nM,212,75 nM,–,14.5%,450,1.3,62.1%,58 nM,< 1 min,1.5,88 nM,81%,Non-toxic
C[C@H]1[C@H](OC(=O)CCC(=O)[O-])O[C@@H]2O[C@@]3(C)CC[C@H]4[C@H](C)CC[C@@H]1[C@@]24OO3.[Na+] [SODIUM ARESUNATE],9800 nM,–,–,36200 nM,1633,6 nM,–,–,9045,1.5,–,4 nM,–,1,4 nM,–,–
COc1ccc2c(c1)C(=O)C(c1ccc(Cl)cc1)=[N+]2[O-],21500 nM,–,–,469000 nM,102,210 nM,–,–,7564,3.4,–,62 nM,–,1,59 nM,–,–
COc1ccc2c(c1)C(=O)C(c1ccc(OC(C)C)cc1)=[N+]2[O-],> 32100 nM,–,–,321000 nM,> 1890,17 nM,–,25.1%,10031,0.5,30.4%,32 nM,6 min,2.5,81.3 nM,–,–
